Drawing on ChEMBL document CHEMBL4699552, “Paecilosetin Derivatives as Potent Antimicrobial Agents from Isaria farinosa” (J Nat Prod, 2020), this text covers IC50 and MIC for nine compounds.

In one assay the test system is MRC5. In words: Cytotoxicity against human MRC5 cells assessed as reduction in cell viability after 72 hrs by CellTiter Glo assay. It is filed as cell-based. Particulars: MRC5, 72 h. An outline of the steps: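 Lung fibroblasts from ATCC, grown in DMEM with 10% FCS and 1% glutamine at 37 °C under 5% CO2, were seeded at 3 × 10^3 cells/well. After 24 h they were dosed at 10 final concentrations by serial dilution in medium, with vehicle controls. After 72 h, viability was read by CellTiter Glo luminescence (15 min). Triplicate runs; IC50 from four- or five-parameter logistic fits.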
On the technique in general: ATP-based viability assays read luminescence as a measure of living cells.

The subject of another assay is Trichophyton rubrum. In words: Antifungal activity against Trichophyton rubrum SNB-TR1 assessed as reduction in microbial growth after 5 days by microdilution method. In kind it is functional. The following applies: SNB-TR1, 120 h, time 5 day. The method in brief: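 CLSI M38 broth microdilution on a clinical dermatophyte isolate. Serial dilutions from 256 to 0.5 µg/mL, incubated at 35 °C and read after 5 days. MIC is the lowest concentration preventing visible growth. Run in duplicate.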
(In broth dilution the organism is exposed to a series of concentrations in liquid medium.)

In assay [1] the test system is Staphylococcus aureus. The assay is described as follows: Antimicrobial activity against methicillin-sensitive Staphylococcus aureus ATCC 29213 assessed as reduction in microbial growth after 24 hrs by microdilution method. It is filed as functional. An outline of the steps: (§1)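 Bacterial MICs by CLSI M7 broth microdilution on ATCC strains. Concentrations ran from 256 to 0.5 µg/mL, with 24 h incubation at 35 °C. MIC is the lowest concentration with no visible growth. Duplicate assays.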

In assay [2] the test system is Candida albicans. The assay is described as follows: Antifungal activity against Candida albicans ATCC 10231 assessed as reduction in microbial growth after 48 h by microdilution method. Particulars: ATCC 10231, 48 h.
The test system of another assay is Escherichia coli. In words: Antimicrobial activity against Escherichia coli ATCC 25922 assessed as reduction in microbial growth after 24 hrs by microdilution method. In kind it is functional. The method in brief:
as §1

For assay [3], the system named is Staphylococcus aureus. In words: Antimicrobial activity against methicillin-resistant Staphylococcus aureus ATCC 33591 assessed as reduction in microbial growth after 24 hrs by microdilution method. It is filed as functional. An outline of the steps:
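Broth microdilution per CLSI M7; test range 256 to 0.5 µg/mL; plates incubated at 35 °C and read at 24 h for bacteria; MIC taken as lowest concentration preventing visible growth in the wells; run in duplicate.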

The subject of assay [4] is Candida albicans. In words: Antifungal activity against Candida albicans ATCC 10231 assessed as reduction in microbial growth after 5 days by microdilution method. It is filed as functional. The following applies: ATCC 10231, 120 h, time 5 day.

Bounds are passed on as bounds.

For orientation: IC50 means the concentration at which inhibition is half-maximal. The MIC is the lowest concentration found to suppress growth. `C/C=C/[C@@H]1C=C[C@@H]2C[C@H](C)CC[C@H]2[C@]1(C)/C(O)=C1\C(=O)N[C@@H]([C@@H](C)O)C1=O`: in the assay with MRC5, the IC50 came out at 50.3 µM. For the same compound, the MIC was 64 µg/mL in the assay with Trichophyton rubrum; 8 µg/mL in the assay on Staphylococcus aureus [1]; 128 µg/mL with Candida albicans [2]; more than 256 µg/mL in the assay with Escherichia coli; 16 µg/mL in the assay on Staphylococcus aureus [3].
With `C/C=C/[C@@H]1C=C[C@@H]2C[C@H](C)CC[C@H]2[C@]1(C)/C(O)=C1\C(=O)N[C@@H]([C@H](C)O)C1=O`, the concentration for half-maximal inhibition (IC50) with MRC5 is 40 µM. In addition, the MIC in the assay on Trichophyton rubrum was 32 µg/mL; in the assay on Staphylococcus aureus [1], 2 µg/mL; in the assay with Candida albicans [2] it was 16 µg/mL; in the assay on Escherichia coli, more than 256 µg/mL; with Staphylococcus aureus [3] it was 2 µg/mL.
As for `Cc1onc(-c2ccccc2)c1C(=O)N[C@@H]1C(=O)N2[C@@H]1SC(C)(C)[C@@H]2C(=O)O` [OXACILLIN], the MIC in the assay on Staphylococcus aureus [1] came to 0.25 µg/mL.
As for `C/C=C1\NC(=O)C(C(=O)[C@@]2(C)[C@@H]3CC[C@@H](C)C[C@H]3C=C[C@H]2/C=C/C)=C1O`, in the assay with MRC5, the IC50 amounted to 24.2 µM. In addition, the MIC with Trichophyton rubrum was 32 µg/mL; with Staphylococcus aureus [1], 2 µg/mL; in the assay with Candida albicans [2], 32 µg/mL; with Escherichia coli, more than 256 µg/mL; with Staphylococcus aureus [3], 1 µg/mL.
Turning to GENTAMICIN, the minimum inhibitory concentration (MIC) in the assay with Escherichia coli stood at 8 µg/mL.
Take `C/C=C/[C@@H]1C=C[C@@H]2C[C@H](CO)CC[C@H]2[C@]1(C)/C(O)=C1\C(=O)N[C@@H]([C@H](C)O)C1=O`: the MIC in the assay on Trichophyton rubrum was more than 256 µg/mL; with Staphylococcus aureus [1] it was more than 256 µg/mL; with Candida albicans [2] it was more than 256 µg/mL; with Escherichia coli it was 256 µg/mL; with Staphylococcus aureus [3], more than 256 µg/mL.
For the compound `OC(Cn1cncn1)(Cn1cncn1)c1ccc(F)cc1F` [FLUCONAZOLE], the MIC in the assay on Trichophyton rubrum turned out to be 4 µg/mL; with Candida albicans [4] it was 1 µg/mL.
Consider `C/C=C/[C@@H]1C=C[C@@H]2C[C@H](CO)CC[C@H]2[C@]1(C)/C(O)=C1\C(=O)N[C@@H]([C@@H](C)O)C1=O`, for which the MIC in the assay with Trichophyton rubrum, in the assay with Staphylococcus aureus [1], with Candida albicans [2], in the assay on Escherichia coli and in the assay on Staphylococcus aureus [3] was more than 256 µg/mL in each case.
`C/C=C1\NC(=O)C(C(=O)[C@@]2(C)[C@@H]3CC[C@@H](CO)C[C@H]3C=C[C@H]2/C=C/C)=C1O`: the concentration for half-maximal inhibition (IC50) in the assay with MRC5 came to 106 µM. The MIC in the assay on Trichophyton rubrum is more than 256 µg/mL; with Staphylococcus aureus [1] it was 64 µg/mL; with Candida albicans [2], more than 256 µg/mL; with Escherichia coli, more than 256 µg/mL; with Staphylococcus aureus [3] it was 128 µg/mL.
